Source: ChEMBL document CHEMBL5223159, “Structural and Functional Characterization of Indane-Core CD4-Mimetic Compounds Substituted with Heterocyclic Amines” (ACS Med Chem Lett, 2023)
The source made the active and inactive calls. The rule behind the calls is not given here.

Assays:
Assay type in all cases: functional, organism-based
[1] = tested on: Human immunodeficiency virus 1; assay: Antiviral activity against HIV-1 CH58TF infected in primary CD4 T cells isolated from PBMC assessed as antibody dependent cellular toxicity (ADCC) at 50 uM by cell surface staining based assay
How it was run: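 Primary CD4 T cells from PBMC infected with HIV-1 CH58TF for 48 h, then surface-stained with 1:1000 HIV+ plasma (n = 3) plus 50 μM compound or DMSO vehicle. Bound IgG detected with Alexa Fluor 647 anti-human IgG secondary by flow cytometry. Mean ± SEM.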

[2] = tested on: Human immunodeficiency virus 1; assay: Antiviral activity against HIV-1 CH58TF infected in primary CD4 T cells isolated from PBMC assessed as antibody dependent cellular toxicity (ADCC) by measuring killing of p24+ infected cells at 50 uM FACS-based ADCC assay; details: T cell
How it was run: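 CH58TF-infected (48 h) primary CD4 T cells from PBMC served as targets in a FACS-based ADCC assay. Plasma from 3 HIV-1-infected individuals at 1:1000, with 50 μM compound or DMSO vehicle. Read-out is killing of p24+ infected cells. Mean ± SEM.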

[3] = tested on: Human immunodeficiency virus 1; assay: Antiviral activity against HIV-1 JRFL infected in primary CD4 T cells isolated from PBMC assessed as antibody dependent cellular toxicity (ADCC) at 50 uM by cell surface staining based assay
[4] = tested on: Human immunodeficiency virus 1; assay: Antiviral activity against HIV-1 JRFL infected in HEK293T cells coexpressing firefly luciferase gene incubated for 1 hr; details: Human immunodeficiency virus 1, JRFL, HEK-293T
[5] = tested on: Human immunodeficiency virus 1; assay: Antiviral activity against HIV-1 JRFL assessed as inhibition of viral growth; details: Human immunodeficiency virus 1, JRFL
How it was run: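 IC50 against JRFL measured in triplicate. Where more than one triplicate experiment was run, the value is the mean IC50 with SEM and N triplicates.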

[6] = tested on: Amphotropic murine leukemia virus; assay: Antiviral activity against A-MLV infected in HEK293T cells coexpressing firefly luciferase gene incubated for 1 hr; details: HEK-293T
[7] = tested on: Amphotropic murine leukemia virus; assay: Antiviral activity against A-MLV assessed as inhibition of viral growth
How it was run: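 Control virus pseudotyped with amphotropic MLV Env, tested at concentrations up to 100 μM.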

Row | Compound | Activity [1] | Activity [2] | IC50 [4] [µM] | further results
1 | COC(=O)[C@@H]1C[C@@H](O)CN1Cc1ccc2c(c1)C[C@H](CNC(=N)N)[C@H]2NC(=O)C(=O)Nc1ccc(Cl)c(F)c1 | Active | inactive | 6.4 | Activity [3]: inactive
2 | N=C(N)NC[C@H]1Cc2ccccc2[C@@H]1NC(=O)C(=O)Nc1ccc(Cl)c(F)c1 | – | – | – | IC50 [5]: 66.8 µM
3 | N=C(N)NC[C@H]1Cc2cc(CN3CCC[C@H]3CO)ccc2[C@@H]1NC(=O)C(=O)Nc1ccc(Cl)c(F)c1 | Active | Active | 13.5 | –
4 | N=C(N)NC[C@H]1Cc2cc(CN3CCCCC3)ccc2[C@@H]1NC(=O)C(=O)Nc1ccc(Cl)c(F)c1 | – | – | 5.5 | IC50 [6]: > 100 µM
5 | N=C(N)NC[C@H]1Cc2cc(CN3CC[C@H](N)C3)ccc2[C@@H]1NC(=O)C(=O)Nc1ccc(Cl)c(F)c1 | – | – | 10.1 | –
6 | N=C(N)NC[C@H]1Cc2cc(CN[C@H]3CNC[C@@H]3O)ccc2[C@@H]1NC(=O)C(=O)Nc1ccc(Cl)c(F)c1 | Active | Active | 7.5 | –
7 | N=C(N)NC[C@H]1Cc2cc(CN3CCC(C(N)=O)CC3)ccc2[C@@H]1NC(=O)C(=O)Nc1ccc(Cl)c(F)c1 | – | – | 33 | –
8 | N=C(N)NC[C@H]1Cc2cc(CN3CC[C@H](O)C3)ccc2[C@@H]1NC(=O)C(=O)Nc1ccc(Cl)c(F)c1 | Active | Active | 9.2 | –
9 | N=C(N)NC[C@H]1Cc2cc(CN3CCC[C@@H]3C(=O)O)ccc2[C@@H]1NC(=O)C(=O)Nc1ccc(Cl)c(F)c1 | – | – | 32.4 | –
10 | N=C(N)NC[C@H]1Cc2cc(CN3CCC[C@@H]3CO)ccc2[C@@H]1NC(=O)C(=O)Nc1ccc(Cl)c(F)c1 | Active | Active | 11.1 | –
11 | N=C(N)NC[C@H]1Cc2cc(CN3CCCC3)ccc2[C@@H]1NC(=O)C(=O)Nc1ccc(Cl)c(F)c1 | Active | Active | 4 | IC50 [6]: > 100 µM
12 | N=C(N)NC[C@H]1Cc2cc(CN3CCC[C@H]3C(=O)O)ccc2[C@@H]1NC(=O)C(=O)Nc1ccc(Cl)c(F)c1 | – | – | 45.1 | –
13 | N=C(N)NC[C@H]1Cc2cc(CN3CCC[C@H](C(=O)O)C3)ccc2[C@@H]1NC(=O)C(=O)Nc1ccc(Cl)c(F)c1 | – | – | 60 | –
14 | N=C(N)NC[C@H]1Cc2cc(CN3CC[C@@H](N)C3)ccc2[C@@H]1NC(=O)C(=O)Nc1ccc(Cl)c(F)c1 | – | – | 14 | –
15 | N=C(N)NC[C@H]1Cc2cc(CN3CCNCC3)ccc2[C@@H]1NC(=O)C(=O)Nc1ccc(Cl)c(F)c1 | Active | Active | 4 | IC50 [6]: > 100 µM
16 | N=C(N)NC[C@H]1Cc2cc(CN3CC[C@@H](O)C3)ccc2[C@@H]1NC(=O)C(=O)Nc1ccc(Cl)c(F)c1 | Active | Active | 10.2 | –
17 | CNCc1ccc2c(c1)C[C@H](CNC(=N)N)[C@H]2NC(=O)C(=O)Nc1ccc(Cl)c(F)c1 | – | – | – | IC50 [7]: > 100 µM; IC50 [5]: 9.6 µM
18 | N=C(N)NC[C@H]1Cc2cc(CN3CCC[C@H]3C(N)=O)ccc2[C@@H]1NC(=O)C(=O)Nc1ccc(Cl)c(F)c1 | Active | Active | 12 | –
19 | N=C(N)NC[C@H]1Cc2cc(CN3CCN(c4ccc(F)cc4F)CC3)ccc2[C@@H]1NC(=O)C(=O)Nc1ccc(Cl)c(F)c1 | – | – | 50 | –
20 | N#CC1CCN(Cc2ccc3c(c2)C[C@H](CNC(=N)N)[C@H]3NC(=O)C(=O)Nc2ccc(Cl)c(F)c2)CC1 | – | – | 60.7 | –
